Test results as given in ChEMBL document CHEMBL3580585, “The synthesis of sulforaphane analogues and their protection effect against cisplatin induced cytotoxicity in kidney cells” (2014).
Active and inactive are the calls of the source. No cut-off for these calls is given here.

Assays:
LLC-PK1 [1] = assay: Renoprotective activity against cisplatin-induced cytotoxicity in pig LLC-PK1 cells assessed as cell survival at 2.5 uM after 24 hrs by WST-1 assay in presence of 25 uM cisplatin (reference value: 60%); format: functional, Sus scrofa
Method in brief: (§1)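 Pig kidney LLC-PK1 cells were given 25 µM cisplatin to cause oxidative stress, alongside test compound in dose-response format, up to 10 µM, or up to 2.5 µM for analogues toxic at high doses. Survival was read by WST-1 assay […]. Potency was taken as the concentration giving more than 60% cell survival.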

LLC-PK1 [2] = assay: Renoprotective activity against cisplatin-induced cytotoxicity in pig LLC-PK1 cells assessed as decrease in p53 level at 2.5 uM by western blot analysis in presence of 25 uM cisplatin; format: functional, cell-based; settings: Sus scrofa
Method in brief: (§2)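 LLC-PK1 cells were exposed to cisplatin together with several concentrations of test compound. Phospho-JNK, p53 and cleaved caspase-3 protein levels were measured 24 h after cisplatin treatment.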

LLC-PK1 [3] = assay: Renoprotective activity against cisplatin-induced cytotoxicity in pig LLC-PK1 cells assessed as decrease in phoshorylated JNK level by western blot analysis in presence of 25 uM cisplatin; format: functional, cell-based; settings: Sus scrofa; method in brief: as §2
LLC-PK1 [4] = assay: Renoprotective activity against cisplatin-induced cytotoxicity in pig LLC-PK1 cells assessed as increase in cell survival at >1 uM by cell imaging analysis in presence of 25 uM cisplatin; format: functional, cell-based; settings: Sus scrofa
LLC-PK1 [5] = assay: Renoprotective activity against cisplatin-induced cytotoxicity in pig LLC-PK1 cells assessed as decrease in cleaved caspase-3 level by western blot analysis in presence of 25 uM cisplatin; format: functional, cell-based; settings: Sus scrofa; method in brief: as §2
LLC-PK1 [6] = assay: Renoprotective activity against cisplatin-induced cytotoxicity in pig LLC-PK1 cells assessed as decrease in apoptotic cells at 25 uM after 24 hrs by Tali image-based cytometer analysis in presence of cisplatin; format: functional, cell-based; settings: Sus scrofa
Method in brief: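 LLC-PK1 cells were co-treated with cisplatin and test compound, then stained so that dead cells show red and apoptotic cells green. The percentage of apoptotic cells was counted on a Tali image-based cytometer.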

LLC-PK1 [7] = assay: Renoprotective activity against cisplatin-induced cytotoxicity in pig LLC-PK1 cells assessed as cell survival at 10 uM after 24 hrs by WST-1 assay in presence of 25 uM cisplatin (reference value: 60%); format: functional, Sus scrofa; method in brief: as §1

Q: `S=C=NCCc1ccc(N=C=S)cc1` was tested. Which Activity (LLC-PK1 [1]) did it give?
A: >80%

Q: How did the Activity (LLC-PK1 [1]) turn out when `Oc1ccc(CCN=C=S)cc1` was run?
A: >80%

Q: For `S=C=NCc1cccc(Cl)c1`, which Activity (LLC-PK1 [1]) is on record?
A: >80%

Q: Which Activity (LLC-PK1 [2]) does the source give for `S=C=NCC(c1ccccc1)c1ccccc1` here?
A: Active

Q: And the Activity (LLC-PK1 [3])?
A: Dose-dependent effect

Q: What about the Activity (LLC-PK1 [4]) of the same molecule?
A: Active

Q: What about the Activity (LLC-PK1 [5]) of the same molecule?
A: Dose-dependent effect

Q: And the Activity (LLC-PK1 [1])?
A: 93%

Q: And the Activity (LLC-PK1 [6])?
A: Active

Q: Which Activity (LLC-PK1 [7]) does the source give for `C[S+]([O-])CCCCN=C=S` (stereo not given) [SULFORAPHANE] here?
A: >77%
